42 compounds from ChEMBL document CHEMBL2407007, “Exploring the space of histidine containing dipeptides in search of novel efficient RCS sequestering agents” (Eur J Med Chem, 2013) can be followed below.

Data set [1] in a line: Selectivity ratio of antioxidant activity assessed as HNE quenching to antioxidant activity assessed as PYR quenching. Summed up: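 Ratio of % HNE quenched to % pyridoxal quenched. Both measured after 180 min incubation, with % consumption taken against blanks without compound.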
The nature of data set [2]: Antioxidant activity assessed as HNE quenching at 1 mM after 180 mins by HPLC analysis. The class given is functional. Summed up: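 HNE consumption measured with dipeptide at 1 mM in 10 mmol PBS pH 7.4, 180 min at 37 °C. Remaining HNE measured by reversed-phase HPLC with PDA detection at 224 nm. Column at 37 °C. Isocratic H2O/CH3CN/HCOOH 40/60/0.1. Result given as % aldehyde consumed relative to a blank without compound.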

Data set [3] can be described thus: Antioxidant activity assessed as PYR quenching after 180 mins by HPLC analysis. The class given is functional. Details: concentration or dose not given beside the values. The method, boiled down:
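Pyridoxal used as the target aldehyde under the same incubation (180 min). Consumption determined by HPLC with fluorimetric detection. Expressed as % aldehyde consumed versus a blank incubated without compound.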

Data set [4] can be described thus: Stability in human serum assessed as compound remaining at 50 uM after 30 mins by LC-MS analysis. The format is ADME, cell-free. The following applies: read-out: Stability.

Residues, ends and D or L forms follow the SMILES beside them.

On to `NC(=O)[C@@H](Cc1cnc[nH]1)NC(=O)[C@@H](N)Cc1c[nH]c2ccccc12`, for which, in data set [1], the Selectivity ratio amounted to 86.2. The Activity in data set [2] is 11.2%; in data set [3] it was 0.13%.
The matching figures for `NC(=O)[C@H](Cc1cnc[nH]1)NC(=O)[C@@H](N)Cc1c[nH]c2ccccc12`: 6.01, 8.62% and 1.86%.
Regarding `COC(=O)[C@@H](Cc1cnc[nH]1)NC(=O)[C@@H](N)Cc1ccc(O)cc1`, the Selectivity ratio in data set [1] was determined as 21.3. For the same compound, the Activity in data set [2] is 27.4%; in data set [3] it was 1.29%. Further, the remaining at 0.5 h, 50 µM in data set [4] stood at 40.5%.
The matching figures for `NC(=O)CC[C@H](N)C(=O)N[C@H](Cc1cnc[nH]1)C(N)=O`: 9.4, 14.8%, 1.57% and 81.3%.
`NC(=O)[C@@H](Cc1cnc[nH]1)NC(=O)[C@@H](N)CS`: the Selectivity ratio in data set [1] was found to be 2.69. Moreover, the Activity in data set [2] was determined as 100%; in data set [3], 37.2%.
`COC(=O)[C@@H](Cc1cnc[nH]1)NC(=O)[C@@H](N)C(C)C`: in data set [1], the Selectivity ratio amounted to 4.67. The Activity stood at 16.9% in data set [2] and 3.62% in data set [3].
Taken in the same sequence, the figures for `COC(=O)[C@@H](Cc1cnc[nH]1)NC(=O)[C@@H](N)CO` were 2.84, 5.91% and 2.08%.
Taken in the same sequence, the figures for `NC(=O)[C@H](Cc1cnc[nH]1)NC(=O)[C@@H](N)Cc1cnc[nH]1` were 1.35, 9.81% and 7.86%.
`NC(=O)[C@@H](Cc1cnc[nH]1)NC(=O)[C@@H](N)Cc1ccccc1`: in data set [1], the Selectivity ratio came out at 9.57. In addition, the Activity in data set [2] is 6.7%; in data set [3], 0.7%.
`NCCCC[C@H](N)C(=O)N[C@H](Cc1cnc[nH]1)C(N)=O`: the Selectivity ratio in data set [1] is 5.55. Besides, the Activity in data set [2] stood at 4.16%; in data set [3], 0.75%. Moreover, in data set [4], the remaining at 0.5 h, 50 µM worked out at 68%.
In the case of `COC(=O)[C@H](Cc1cnc[nH]1)NC(=O)[C@@H](N)CS`, in data set [1], the Selectivity ratio is 3.96. Further, the Activity amounted to 100% in data set [2] and 25.3% in data set [3].
Take `COC(=O)[C@@H](Cc1cnc[nH]1)NC(=O)[C@@H](N)CCCCN`: the Selectivity ratio in data set [1] worked out at 29.1. Further, the Activity was determined as 10.2% in data set [2] and 0.35% in data set [3]. In addition, the remaining at 0.5 h, 50 µM in data set [4] came to 90.5%.
For the compound `COC(=O)[C@H](Cc1cnc[nH]1)NC(=O)[C@@H](N)Cc1ccc(O)cc1`, the Selectivity ratio in data set [1] worked out at 3.12. The Activity in data set [2] amounted to 12.5%; in data set [3] it was 4.02%.
The matching figures for `NC(=O)[C@@H](Cc1cnc[nH]1)NC(=O)[C@@H](N)Cc1cnc[nH]1`: 1.26, 9.16% and 7.28%.
With `COC(=O)[C@@H](Cc1cnc[nH]1)NC(=O)[C@@H](N)Cc1c[nH]c2ccccc12`, in data set [1], the Selectivity ratio was determined as 3.24. Further, the Activity is 18.8% in data set [2] and 5.81% in data set [3].
Taken in the same sequence, the figures for `COC(=O)[C@H](Cc1c[nH]cn1)NC(=O)[C@@H](N)Cc1c[nH]c2ccccc12` were 2.79, 11.7% and 4.2%.
Take `N=C(N)NCCC[C@H](N)C(=O)N[C@@H](Cc1cnc[nH]1)C(N)=O`: the Selectivity ratio in data set [1] stood at 30. Further, the values for the Activity in data set [2] and in data set [3] were 7.79% and 0.26%, respectively.
With `COC(=O)[C@H](Cc1cnc[nH]1)NC(=O)[C@@H](N)CCSC`, the Selectivity ratio in data set [1] was 0.07. Further, the Activity in data set [2] turned out to be 0.17%; in data set [3], 2.61%.
For `NC(=O)[C@H](Cc1cnc[nH]1)NC(=O)[C@@H](N)CS`, the Selectivity ratio in data set [1] is 3.61. For the same compound, the figures for the Activity in data set [2] and in data set [3] were 100% and 27.7%, respectively.
Turning to `COC(=O)[C@@H](Cc1cnc[nH]1)NC(=O)[C@@H](N)CCSC`, the Selectivity ratio in data set [1] turned out to be 0.58. For the same compound, the Activity is 1.81% in data set [2] and 3.11% in data set [3].
Regarding `COC(=O)[C@@H](Cc1cnc[nH]1)NC(=O)[C@@H](N)CC(N)=O`, the Selectivity ratio in data set [1] turned out to be 8.33. In addition, the Activity was 9.5% in data set [2] and 1.14% in data set [3].
Taken in the same sequence, the figures for `NC(=O)[C@H](Cc1cnc[nH]1)NC(=O)[C@@H](N)CC(=O)O` were 5.16, 5.99% and 1.49%.
As for `NC(=O)CC[C@H](N)C(=O)N[C@@H](Cc1cnc[nH]1)C(N)=O`, the Selectivity ratio in data set [1] worked out at 3.54. Besides, the figures for the Activity in data set [2] and in data set [3] were 9.37% and 2.65%, respectively.
In the case of `COC(=O)[C@@H](Cc1cnc[nH]1)NC(=O)[C@@H](N)CS`, the Selectivity ratio in data set [1] came to 2.45. Also, the Activity in data set [2] was 100%; in data set [3], 40.8%.
As to `NCCC(=O)N[C@@H](Cc1c[nH]cn1)C(=O)O`, in data set [1], the Selectivity ratio is 8.65. Further, the results for the Activity in data set [2] and in data set [3] were 48.2% and 5.57%, respectively.
Regarding `COC(=O)[C@H](Cc1cnc[nH]1)NC(=O)[C@@H](N)CCC(=O)O`, the Selectivity ratio in data set [1] is 16.1. Besides, the Activity in data set [2] worked out at 12.2%; in data set [3], 0.76%.
Taken in the same sequence, the figures for `N=C(N)NCCC[C@H](N)C(=O)N[C@H](Cc1cnc[nH]1)C(N)=O` were 27.9, 12% and 0.43%.
The matching figures for `NC(=O)[C@H](Cc1cnc[nH]1)NC(=O)[C@@H](N)Cc1ccccc1`: 8.02, 9.79% and 1.22%.
Taken in the same sequence, the figures for `COC(=O)[C@H](Cc1cnc[nH]1)NC(=O)[C@@H](N)CO` were 51.8, 5.18% and 0.1%.
For the compound `COC(=O)[C@H](Cc1cnc[nH]1)NC(=O)[C@@H](N)Cc1cnc[nH]1`, in data set [1], the Selectivity ratio was determined as 3.3. The Activity came to 6% in data set [2] and 1.82% in data set [3].
Turning to `CC[C@H](C)[C@H](N)C(=O)N[C@H](Cc1cnc[nH]1)C(N)=O`, in data set [1], the Selectivity ratio stood at 8.69. The Activity in data set [2] was 5.13%; in data set [3], 0.59%.
Turning to `COC(=O)[C@@H](Cc1cnc[nH]1)NC(=O)[C@@H](N)Cc1cnc[nH]1`, the Selectivity ratio in data set [1] came to 1.15. In addition, the Activity amounted to 8.86% in data set [2] and 7.7% in data set [3].
The matching figures for `C[C@@H](O)[C@H](N)C(=O)N[C@@H](Cc1cnc[nH]1)C(N)=O`: 2.75, 3.9% and 1.42%.
Taken in the same sequence, the figures for `COC(=O)[C@H](Cc1cnc[nH]1)NC(=O)[C@@H](N)C(C)C` were 5.71, 4.97% and 0.87%.
Take `COC(=O)[C@H](Cc1cnc[nH]1)NC(=O)[C@@H](N)CCCCN`: the Selectivity ratio in data set [1] was found to be 16.7. Further, the figures for the Activity in data set [2] and in data set [3] were 31.3% and 1.87%, respectively. Besides, in data set [4], the remaining at 0.5 h, 50 µM amounted to 87.5%.
Consider `C[C@@H](O)[C@H](N)C(=O)N[C@H](Cc1cnc[nH]1)C(N)=O`, for which, in data set [1], the Selectivity ratio was found to be 1.83. For the same compound, the values for the Activity in data set [2] and in data set [3] were 12.1% and 6.62%, respectively.
Taken in the same sequence, the figures for `CC[C@H](C)[C@H](N)C(=O)N[C@@H](Cc1cnc[nH]1)C(N)=O` were 3.51, 7.09% and 2.02%.
Regarding `NC(=O)[C@@H](Cc1cnc[nH]1)NC(=O)[C@@H](N)CC(=O)O`, the Selectivity ratio in data set [1] worked out at 4.02. For the same compound, the Activity in data set [2] was 5.98%; in data set [3], 1.16%.
In the case of `NCCCC[C@H](N)C(=O)N[C@@H](Cc1cnc[nH]1)C(N)=O`, in data set [1], the Selectivity ratio is 38.3. In addition, the Activity stood at 15.7% in data set [2] and 0.41% in data set [3]. Besides, the remaining at 0.5 h, 50 µM in data set [4] turned out to be 67.7%.
`COC(=O)[C@@H](Cc1cnc[nH]1)NC(=O)[C@@H](N)CCC(=O)O`: the Selectivity ratio in data set [1] turned out to be 18. The results for the Activity in data set [2] and in data set [3] were 13.1% and 0.73%, respectively.
Taken in the same sequence, the figures for `COC(=O)[C@H](Cc1cnc[nH]1)NC(=O)[C@@H](N)CC(N)=O` were 9.59, 9.59% and 1%.
The matching figures for `NCC(=O)N[C@@H](Cc1cnc[nH]1)C(=O)O` (H-Gly-His-OH): 2.42, 9.11% and 3.77%.
